Reference: ChEMBL document CHEMBL4513216, “Probing the Open Global Health Chemical Diversity Library for Multistage-Active Starting Points for Next-Generation Antimalarials” (ACS Infect Dis, 2020)

assay: Toxicity liver stage against HepG2, at 10uM; assay type: cell-based; parameters: test concentration 10 uM, cell line HepG2-A16-CD81EGFP; settings: human, HepG2-A16-CD81EGFP cells; read-out: INHIBITION
Method in brief: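 Uninfected HepG2-A16-CD81EGFP cells, 3 × 10^3 per well, 1536-well, plated on prespotted compound at 10 μM final, parasite-free screening media added to match infected plates; puromycin 10 μM positive, DMSO 0.5% negative; run in parallel with 48 h PbLuc assay at 37 °C, 5% CO2; viability by CellTiter-Glo luminescence, normalized to controls.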

Compared with Cc1c(C)n2c(SCC(=O)N3CCOCC3)nnc2[nH]c1=O, CCOc1cc(C(=O)N2CCOCC2)cc2occc12 is lower in cytotoxicity at 10 µM: 3.26% for the first, -4.92% for the second.

Compared with Cn1c(=O)c2sccc2n(Cc2ccccc2)c1=O, Cc1nccc(N2CC[C@@H]3[C@@H](CCC(=O)N3CCc3ccccc3)C2)n1 is lower in cytotoxicity at 10 µM: 4.84% for the first, 2.19% for the second.

Compared with COc1cc(CN2CCCC2c2cccc(F)c2)cc(OC)c1OC (stereo not given), COc1cc(C(=O)NC(C)C)nc2c(C)cc(F)cc12 is higher in cytotoxicity at 10 µM: -2.03% for the first, 2.43% for the second.

Going from Cc1cc(C(=O)N2CCN(c3nc4ccccc4s3)CC2)no1 to Cc1cccc(C(=O)N2Cc3ccccc3C3(CCN(C)CC3)C2)n1, the cytotoxicity at 10 µM rises from -110% to -73.5%.

Compared with O=C(O)C1CCCN(c2nc3c(-c4ccccc4)csc3c(=O)[nH]2)C1 (stereo not given), NC(=O)C1CCCN(S(=O)(=O)c2cnn(-c3ccccc3)c2)C1 (stereo not given) is lower in cytotoxicity at 10 µM: -10.1% for the first, -66.6% for the second.

First: CC(C)CNC(=O)c1cn(C(C)C)cc2c(=O)[nH]nc1-2
Second: Cc1ccc(C(=O)NCC(C)CN2CCCC2=O)c(=O)[nH]1 (stereo not given)
The cytotoxicity at 10 µM of the first is higher: 0.583% for the first, -8.57% for the second.

Going from C1CCN(c2nc(N3CCOCC3)nc3[nH]nnc23)CC1 to CCN(C)CC(=O)N1CCC(c2cc(N3CCOCC3)nc(C)n2)CC1, the cytotoxicity at 10 µM falls from 8.95% to 6.9%.

First: O=C(Cn1ccc2ccccc21)N1CCC(Oc2ncccc2Br)CC1
Second: c1ccc(COc2ccccc2NC2CCOCC2)nc1
The cytotoxicity at 10 µM of the first is higher: 4.51% for the first, 2.2% for the second.

Compared with COc1ncc(NC(=O)c2ccco2)c(OC)n1, COc1cnc(C2(O)CCN(C(=O)c3scnc3C)CC2)c(OC)n1 is lower in cytotoxicity at 10 µM: -3.74% for the first, -6.41% for the second.

Compared with O=C(NC1CCC1)[C@H]1C[C@H]2NCCO[C@@H]2C1, O=C(NCc1ccccn1)[C@H]1COC[C@H]2CN(CC3CC3)C[C@H]21 is higher in cytotoxicity at 10 µM: -131% for the first, -80.8% for the second.

Compared with CCOCC1CN(S(C)(=O)=O)Cc2cnn(C)c21 (stereo not given), CCOCC1CN(CCN2CCCCC2)Cc2cnn(C)c21 (stereo not given) is lower in cytotoxicity at 10 µM: -15.4% for the first, -99.9% for the second.

Going from O=C(CC1CC1)NCc1cc(=O)n2c(n1)CN(Cc1ccoc1)CCC2 to CC1CCCCN1c1nc2c(c(=O)[nH]1)CCN(Cc1ccccn1)C2 (stereo not given), the cytotoxicity at 10 µM rises from -20.6% to -10.7%.

First: CCCc1noc(C2CCN(C(=O)CCn3nc(C)cc3C)CC2)n1
Second: Cc1cncc(C2CCCN(C(=O)c3cn(C)nc3C)C2)n1 (stereo not given)
The cytotoxicity at 10 µM of the first is higher: 7.47% for the first, -7.91% for the second.

Going from Cc1ccc(CN2C(=O)CCC2C(=O)Nc2cnn(C)c2)o1 (stereo not given) to COc1ccc2c(c1)CC(NCCCn1cc(C)cn1)CC2 (stereo not given), the cytotoxicity at 10 µM rises from -3.72% to 18%.

First: CN(C)c1cc(CC(NC(=O)C2CC2)c2ccccc2)nc(C2CC2)n1 (stereo not given)
Second: Cc1cccc(Nc2nccnc2C2CCCN(CC(=O)N(C)C)C2)n1 (stereo not given)
The cytotoxicity at 10 µM of the first is higher: 5.73% for the first, -3.03% for the second.

Going from Cc1nn(C)cc1S(=O)(=O)N[C@@H]1CCC[C@@H](N2CCCC2)[C@@H]1O to Cc1nccn1-c1cccc(C2CCCN(C3CCCC3)C2)n1 (stereo not given), the cytotoxicity at 10 µM falls from -3.02% to -12.7%.

Compared with COCC(=O)N1CCCCC1c1nc(C)c2c(n1)N(C1CC1)C(=O)CC2 (stereo not given), Cc1nc(COC[C@@H]2CC[C@H]3[C@H](CCN3C(=O)C3CC3)O2)cs1 is lower in cytotoxicity at 10 µM: -1% for the first, -73.9% for the second.

First: CN1CCC(Cc2cc(N(C)C)ncn2)C1 (stereo not given)
Second: Cc1noc(C)c1-c1cccc(CC2CCN(C(=O)CN)C2)n1 (stereo not given)
The cytotoxicity at 10 µM of the first is higher: 3.19% for the first, -3.36% for the second.

First: COc1ccccc1C1(O)CCCN(C(=O)c2cnc(SC)nc2)C1 (stereo not given)
Second: COc1cccc2c1OCCCN(Cc1ncccc1C(=O)O)C2
The cytotoxicity at 10 µM of the first is higher: 7.27% for the first, 4.12% for the second.

Going from Cc1n[nH]c(C)c1-c1nccnc1CC1CCN(C(C)C)CC1 to Fc1ccc(CN2CCC(c3nccnc3-n3ccnc3)CC2)cc1, the cytotoxicity at 10 µM rises from -5.36% to -0.259%.

First: CC(=O)N1CCCC(c2cccc(-n3ccnc3)n2)C1 (stereo not given)
Second: COc1ccc(CCCC(=O)N2CCCC(n3cccn3)C2)cc1 (stereo not given)
The cytotoxicity at 10 µM of the first is lower: -9.08% for the first, -7.36% for the second.

First: COc1ccc(CN2C[C@@H](O)[C@](O)(CNC(=O)c3ccccn3)C2)cc1
Second: CCN(C(=O)c1ccc2nncn2c1)C(C)Cc1ccc(OC)cc1 (stereo not given)
The cytotoxicity at 10 µM of the first is higher: 8.46% for the first, -5.53% for the second.

Going from O=C1NCc2ccccc2CC12CCN(Cc1ccccc1Cl)CC2 to O=C(CN1C(=O)CCNC1=O)N1CCC2(CCc3ccccc32)CC1, the cytotoxicity at 10 µM falls from 5.86% to -11.2%.

Going from CC(=O)Nc1ccc(CNC2COc3c2ccc(C)c3C)cc1 (stereo not given) to O=C(CCC1CCCO1)NCCCC(=O)Nc1ccc(Cl)cc1 (stereo not given), the cytotoxicity at 10 µM falls from 6.56% to -0.649%.

Compared with OCc1cccc(OCc2ccon2)c1, O=C(NCCOc1ccc(F)c(F)c1)NCc1ccncc1 is lower in cytotoxicity at 10 µM: 0.266% for the first, -8.25% for the second.

Going from CCc1cc(=O)[nH]c(-c2ccc(NCCC(C)O)nc2)n1 (stereo not given) to CCCc1cc(=O)[nH]c(-c2ccccc2CN(C)CCC(C)C)n1, the cytotoxicity at 10 µM rises from -127% to 3.53%.

Compared with CC(CC(=O)N1CCN(c2cnccn2)CC1)c1ccc(F)cc1 (stereo not given), CC(C)OCCN1CCN(c2ccc(Cl)cn2)CC1 is higher in cytotoxicity at 10 µM: -48% for the first, -1.67% for the second.

First: Cc1nc(-c2ccc(CC(=O)N3CCNC(=O)C3)cc2)cs1
Second: Cc1cc(C(=O)N2CCNC(c3ccccc3)C2)c2ccc(F)cc2n1 (stereo not given)
The cytotoxicity at 10 µM of the first is higher: 6.14% for the first, 3.09% for the second.

Compared with CC(=O)NCCCNCc1ccc(Cl)c2cccnc12, CN(C)c1ncc(CNC(=O)Nc2ccccc2C(F)(F)F)n1C is lower in cytotoxicity at 10 µM: -3.17% for the first, -55.3% for the second.

First: CC(NC(=O)c1ccc(C#N)cn1)C1(N2CCOCC2)CCCC1 (stereo not given)
Second: CN(Cc1ccc(F)cc1)C(=O)NCC1(N2CCOCC2)CCSC1 (stereo not given)
The cytotoxicity at 10 µM of the first is higher: 2.54% for the first, -21.9% for the second.

Going from CSCC(CCO)NC(=O)Nc1cccc(Br)c1C (stereo not given) to CSCCc1nc(C(C)C)nn1-c1ccncc1C, the cytotoxicity at 10 µM rises from -3.7% to 1.63%.

Compared with CC(C)c1ncc2c(n1)CN(Cc1nc3c(F)cccc3[nH]1)CC2, CCC1CCCN(Cc2nc(N)c3ccccc3n2)C1 (stereo not given) is lower in cytotoxicity at 10 µM: 1.09% for the first, -11.2% for the second.

Compared with Cn1c(SCC(O)COCc2ccccc2Cl)nnc1C1CC1 (stereo not given), COc1ccccc1CC(=O)N1CCC(NCc2cc[nH]c2)CC1 is higher in cytotoxicity at 10 µM: -2.24% for the first, 0.593% for the second.

Compared with CC(=O)c1ccc(OCC(=O)NS(=O)(=O)c2ccc(Cl)s2)cc1, COC(=O)CCNC(=O)c1coc(COc2ccc(F)cc2)n1 is lower in cytotoxicity at 10 µM: 1.77% for the first, -4.1% for the second.

Going from CC(C)N(Cc1ccccn1)C(=O)CCC(=O)c1ccc(F)cc1F to CCOCc1nccc(-c2ccc(OCC)c(C(=O)O)c2)n1, the cytotoxicity at 10 µM rises from -0.535% to 2.55%.

Compared with COc1ccccc1CNCc1nn(-c2ccccc2)c2c1CCC2, Cc1ccccc1C(Nc1ncnc2c1CCNC2)c1ccccc1 (stereo not given) is lower in cytotoxicity at 10 µM: 34.4% for the first, 7.78% for the second.

First: CC(C)c1ocnc1C(=O)N1CC(=O)Nc2cccnc21
Second: COCc1nc(CN2CC(=O)N(C)c3ccccc3C2=O)no1
The cytotoxicity at 10 µM of the first is higher: 1.56% for the first, -6.03% for the second.

First: CC1(C)Cc2ccc(C(=O)NC3CCS(=O)(=O)C3)c(O)c2O1 (stereo not given)
Second: CCN1CC2(CCC1=O)CCN(C(=O)c1ccc(Cl)cc1O)CC2
The cytotoxicity at 10 µM of the first is higher: 0.329% for the first, -12.8% for the second.

Going from N#Cc1ccc(OCCNc2cccc(C(=O)N3CCOCC3)c2)cc1 to N#Cc1ccc(C(=O)N2C[C@@H](CN3CCCC3)C[C@H](CO)C2)cc1, the cytotoxicity at 10 µM rises from -2.96% to -2.86%.

Going from COc1ccc(-c2nnc(SC(C)C(=O)NC3CC3)[nH]2)c(OC)c1 (stereo not given) to Cc1ccsc1C(=O)N1CC[C@@H](N(C)C)[C@@H]1Cc1cnn(C)c1, the cytotoxicity at 10 µM falls from 45.3% to -77.6%.

Going from O=C(Nc1cccc(CN2CCOC2=O)c1)N1CCSCC1 to Cc1cccc(CN2C[C@@H]3CN(C4CCOCC4)C[C@@H]3C2=O)c1, the cytotoxicity at 10 µM falls from -11.3% to -130%.

First: CCc1cnc(CN(C)C2CCN(CCS(C)(=O)=O)C2)o1 (stereo not given)
Second: COCCN1C(=O)CC[C@@H]2[C@H]1CCN2Cc1ccc(C)s1
The cytotoxicity at 10 µM of the first is higher: -3.94% for the first, -70.4% for the second.

First: Cc1nn(CC(=O)N2CCCC2Cn2cccn2)c(C)c1Cl (stereo not given)
Second: Cc1nc(C)c(C(=O)N2CCCC(C(=O)c3nccn3C)C2)s1 (stereo not given)
The cytotoxicity at 10 µM of the first is lower: 2.27% for the first, 2.3% for the second.

Going from CN(C)C(=O)N1CC(C(=O)NCC2CC2)C2(CCOCC2)C1 (stereo not given) to CC1=N[C@@]2(CC[C@@H]3CN(CC(=O)N(C)C)C[C@@H]32)C(=O)N1CC1CC1, the cytotoxicity at 10 µM rises from -95.1% to -3.9%.

First: O=C1CC(c2cccnc2)C2(CCN(C(=O)N3CCOCC3)CC2)N1 (stereo not given)
Second: O=C1COC2(COCCN(Cc3cccnc3)C2)CN1c1ccccc1 (stereo not given)
The cytotoxicity at 10 µM of the first is lower: -79.5% for the first, 9.72% for the second.

First: C[C@H]1CN(C(=O)N(C)C)C[C@@]12CCN(c1ccsc1)C2=O
Second: CN1CC(c2ccccc2)CC12CCN(C(=O)c1ccc(F)cc1)CC2 (stereo not given)
The cytotoxicity at 10 µM of the first is lower: -73.1% for the first, -12.1% for the second.

First: CC(C)Nc1ncnc2c1CCN(C(=O)CN(C)C)CC2
Second: CC(=O)N1CCC(n2nccc2-c2cnc(N)nc2)CC1
The cytotoxicity at 10 µM of the first is lower: -70.9% for the first, 1.3% for the second.

Going from Cc1cc2c(=O)n(CCSc3cnn[nH]3)cnc2s1 to Cc1noc(C)c1C(=O)N1Cc2ncn(C)c2C(COCC(C)C)C1 (stereo not given), the cytotoxicity at 10 µM falls from 10.1% to -105%.

Compared with CC(Cn1ccnc1)NCc1ccc2nonc2c1 (stereo not given), Cc1cccc(-c2ncc(CNC(C)Cc3ccncc3)cn2)c1 (stereo not given) is lower in cytotoxicity at 10 µM: 2.57% for the first, -8.18% for the second.

Going from Cc1ccccc1SC1CCN(C(=O)[C@@H]2C[C@@H](N)CN2)CC1 to N[C@H]1CN(C(=O)c2ccc(CO)cc2)C[C@@H]1C1CC1, the cytotoxicity at 10 µM rises from -7.69% to 2.56%.

Compared with Cc1ccc(NCCCNC(=O)C2CC3(CCNCC3)CN2C)nc1 (stereo not given), CN1C[C@H]2CNC[C@@]2(C(=O)NC2CCN(c3ncccc3C#N)CC2)C1 is lower in cytotoxicity at 10 µM: 6.07% for the first, -0.766% for the second.

Compared with O=C1[C@@H]2CN(c3ncnc4[nH]ccc34)C[C@]2(C(=O)O)CN1CC1CC1, Cc1cc(N2CCN(Cc3ccccc3)CC(O)C2)cc(C)n1 (stereo not given) is lower in cytotoxicity at 10 µM: 2.62% for the first, -17.4% for the second.

Compared with CCN(CC)C1CCN(c2nccc(C3CCCC3)n2)C1 (stereo not given), CCN(CC)Cc1cn2c(n1)CN(C(=O)c1cnccn1)CC2 is higher in cytotoxicity at 10 µM: -12.7% for the first, 6.15% for the second.

Going from CC(C)[C@H]1CN(S(=O)(=O)c2cccnc2)C[C@@H]1N to Cc1cnccc1NCCn1ccnc1C1CCOC1 (stereo not given), the cytotoxicity at 10 µM rises from 1.31% to 3.8%.

Going from COc1cc2c(cc1CNC(Cc1cccs1)c1nccs1)OCCO2 (stereo not given) to CN1CCNC(=O)C12CCN(Cc1ccco1)CC2, the cytotoxicity at 10 µM falls from -1.6% to -81.3%.
